These results are taken from publication PMC3460462 (The Journal of Biological Chemistry, 2012).

Format in all cases: cell-based
Assay [1] deals with T1, mFpr1 (Mus musculus, UniProt P33766).
T1 sequence (P33766 1-364): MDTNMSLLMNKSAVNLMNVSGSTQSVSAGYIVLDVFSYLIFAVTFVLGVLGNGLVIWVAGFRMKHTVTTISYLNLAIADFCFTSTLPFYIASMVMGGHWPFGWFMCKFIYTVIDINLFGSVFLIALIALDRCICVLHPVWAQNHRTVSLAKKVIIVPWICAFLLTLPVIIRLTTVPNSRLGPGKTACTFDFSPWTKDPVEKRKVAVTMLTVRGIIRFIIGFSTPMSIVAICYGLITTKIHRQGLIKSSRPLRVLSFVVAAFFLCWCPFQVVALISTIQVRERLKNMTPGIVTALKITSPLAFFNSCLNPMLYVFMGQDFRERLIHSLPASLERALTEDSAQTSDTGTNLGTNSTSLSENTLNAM
Nature of the assay: FLIPR Ca2+ assay, HEK293T cells transfected with mFpr1 and Gα16.

The next assay concerns the target T2, mFpr-rs1 (Mus musculus, UniProt O08790).
T2 sequence (O08790 1-351): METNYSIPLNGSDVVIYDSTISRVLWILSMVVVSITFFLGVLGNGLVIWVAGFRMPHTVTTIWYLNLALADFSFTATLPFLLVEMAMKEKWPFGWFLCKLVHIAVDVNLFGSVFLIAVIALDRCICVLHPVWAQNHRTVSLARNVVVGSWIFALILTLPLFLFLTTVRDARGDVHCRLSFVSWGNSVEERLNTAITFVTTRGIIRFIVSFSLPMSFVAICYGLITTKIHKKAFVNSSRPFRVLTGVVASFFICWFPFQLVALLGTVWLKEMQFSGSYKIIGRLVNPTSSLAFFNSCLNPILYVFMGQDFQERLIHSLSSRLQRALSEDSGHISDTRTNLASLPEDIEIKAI
Nature of the assay: FLIPR Ca2+ assay, HEK293T cells transfected with mFpr-rs1 and Gα16.

Another assay deals with T3, hFPR2 (Homo sapiens, UniProt P25090).
T3 sequence (P25090 1-351): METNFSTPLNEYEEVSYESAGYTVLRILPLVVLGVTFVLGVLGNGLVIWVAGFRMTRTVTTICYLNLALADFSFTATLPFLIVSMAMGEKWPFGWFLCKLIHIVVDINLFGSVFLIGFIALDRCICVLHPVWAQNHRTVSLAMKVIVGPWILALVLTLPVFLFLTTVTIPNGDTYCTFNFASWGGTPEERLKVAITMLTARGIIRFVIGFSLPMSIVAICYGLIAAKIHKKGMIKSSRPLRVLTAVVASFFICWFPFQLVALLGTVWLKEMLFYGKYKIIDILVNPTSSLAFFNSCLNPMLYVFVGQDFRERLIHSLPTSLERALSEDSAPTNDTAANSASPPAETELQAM
The experiment in a line: FLIPR Ca2+ assay, HEK293T cells transfected with hFPR2 and Gα16. The conditions noted are these: 1% DMSO.

Assay [2] deals with T4, mFpr2 (Mus musculus, UniProt O88536).
T4 sequence (O88536 1-351): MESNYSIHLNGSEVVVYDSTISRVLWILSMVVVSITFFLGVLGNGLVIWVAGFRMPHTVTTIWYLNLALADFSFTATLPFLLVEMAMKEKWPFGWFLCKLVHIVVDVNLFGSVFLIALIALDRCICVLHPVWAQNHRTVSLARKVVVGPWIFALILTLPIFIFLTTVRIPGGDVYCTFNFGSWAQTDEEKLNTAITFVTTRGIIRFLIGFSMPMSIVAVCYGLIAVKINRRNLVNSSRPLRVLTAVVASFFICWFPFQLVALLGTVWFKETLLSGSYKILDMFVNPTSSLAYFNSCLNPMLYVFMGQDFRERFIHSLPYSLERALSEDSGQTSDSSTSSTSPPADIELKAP
The experiment in a line: FLIPR Ca2+ assay, HEK293T cells transfected with mFpr2 and Gα16.

In a further assay the test system is mock-transfected cells. The experiment in a line: FLIPR Ca2+ assay, mock-transfected negative control. Particulars: mock-transfected negative controls; different kinetics. Put shortly:
(§1)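 HEK293T PEAKrapid cells seeded on poly-D-lysine, transfected 24 h later (jetPEI) with receptor plus Gα16 in equal amounts, or empty vector for mock. After 48 h, loaded with 2 μM Fluo-4 AM and 50 μM probenecid for 2 h at room temperature in C1 buffer (HEPES, pH 7.2), then rinsed three times. About 50,000 cells per well on FLIPR; ligands in C1. Response is ΔF/F0 (peak over baseline), fitted with a variable-slope sigmoid.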

The test system of assay [3] is human receptors (hFPR1, hFPR2, hFPR3). The experiment in a line: FLIPR Ca2+ assay, human receptors. Put shortly:
as §1

Assay [4] concerns the target T1, mFpr1. Nature of the assay: Single-cell resolution Ca2+ imaging, mFpr1. The conditions noted are these: 9 μM fMLF; single-cell Fura-2 Ca2+ imaging. The essentials:
(§2)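 Single-cell Ca2+ imaging on a Pathway Bioimager. HEK293T PEAKrapid cells cotransfected with receptor, Gα16 and EGFP plasmid (1/10) and loaded with Fura-2/AM. […] C1 buffer application served as mechanical control, with buffer-responding cells excluded; 30 μM ATP checked viability. Mock-transfected cells were the negative control, and responding cells were counted.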

Assay [5] deals with T4, mFpr2. Nature of the assay: Single-cell resolution Ca2+ imaging, mFpr2. Particulars: 9 μM fMLF; single-cell Fura-2 Ca2+ imaging. Put shortly: as §2
For assay [6], the system named is all other family members (hFPR3, vomeronasal Fprs). Nature of the assay: Single-cell resolution Ca2+ imaging, all other Fpr family members. The conditions noted are these: 9 μM fMLF; single-cell Fura-2 Ca2+ imaging. Put shortly: as §2

Ends that are not written are not given here.

As for `C[S+](C)[O-]` [DMSO, dimethyl sulfoxide], the saturation reached at at mFpr1 [1] (DMSO concentration, FLIPR Ca2+) is given as about 3%; at mFpr2 [2] (DMSO concentration), about 3%. Besides, the threshold of activation is about 0.1% at mFpr1 [1] (DMSO concentration, FLIPR Ca2+) and about 0.1% on mFpr2 [2] (DMSO concentration). The “receptor activation (in words)” value on mFpr-rs1 is “but not mFpr-rs1”; on hFPR2, “susceptible”. Moreover, the “concentrations giving unspecific DMSO-dependent signals” value in the assay on mock-transfected cells was over 2%.
In the case of “Ac2-26: classical Fpr agonist purchased from Tocris (Ac-AMVSEFLKQAWFIENEEQEYVQTVK; UniProt P04083 2-26, looked up, fragment)”, the “Ca2+ response (in words)” value in assay [3] is recorded as “robust Ca^2+ elevations”.
Take “H-RIHIGPGRALYTT-OH [V3gp120 HIV (BK-130)]”: the concentration giving a half-maximal response (EC50) – broadly, the concentration needed to bring the measured effect to its halfway point – on mFpr1 [1] was 4.5 µM. The compound also showed an activation threshold on mFpr1 [1] (FLIPR Ca2+) of about 1 µM. Also, the “subtype selectivity (in words)” value on mFpr1 [1] (mFpr1 versus mFpr2, FLIPR Ca2+) is listed as “strongly preferential activators of mFpr1”. For the same compound, at mFpr2 [2] (weak activation), the “concentrations at which only a weak activation was seen” value was at least 30 µM.
With “N-formylmethionine-leucine-phenylalanine [fMLF]”, the “activation by fMLF (in words)” value on mFpr1 [4] was “could be activated”; on mFpr2 [5] it was “could be activated”; in [6] it was “did not respond”.
